Experimental data as given in ChEMBL document CHEMBL3763114, “Syntheses and biological evaluation of 1,2,3-triazole and 1,3,4-oxadiazole derivatives of imatinib” (Bioorg Med Chem Lett, 2016).
Blank lines part the entries; values can stand above or below the compound they belong to.

How the values were obtained:
[1] = Antiproliferative activity against human HL60 cells assessed as inhibition of cell survival after 72 hrs by MTT assay; assay type: functional, cell-based; conditions: HL-60, 72 h
Summary of the method: (§1)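 Each of the three leukemia lines (K562, HL60, KG1a) was incubated with the compounds for 72 h. The survival rate was then read by MTT viability assay, with imatinib run as the positive control. Inhibitory activity is reported as IC50 in μM.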

K562 [2] = assay: Antiproliferative activity against human K562 cells assessed as inhibition of cell survival after 72 hrs by MTT assay; assay type: functional, cell-based; conditions: K562, 72 h; summary of the method: as §1
[3] = Antiproliferative activity against human KG1a cells assessed as inhibition of cell survival after 72 hrs by MTT assay; assay type: functional, cell-based; conditions: KG-1a; summary of the method: as §1
K562 [4] = assay: Antiproliferative activity against human K562 cells assessed as reduction in cell viability after 72 hrs by resazurin assay; assay type: functional, cell-based; conditions: K562, 72 h
[5] = Cytotoxicity against human 293T cells assessed as growth inhibition; assay type: cell-based, HEK-293T
[6] = Potency index, ratio of imatinib IC50 to compound IC50 for antiproliferative activity against human KG1a cells; assay type: functional

SMILES: Cc1ccc(-n2cc(-c3ccc(C)c(C(F)(F)F)c3)nn2)cc1Nc1nccc(-c2cccnc2)n1
IC50 [1]: > 30 µM
IC50 (K562 [2]): > 30 µM
IC50 [3]: > 30 µM

SMILES: Cc1ccc(-c2nnc(-c3cc(C(F)(F)F)cc(C(F)(F)F)c3)o2)cc1Nc1nccc(-c2cccnc2)n1
IC50 [1]: > 30 µM
IC50 (K562 [2]): > 30 µM
IC50 [3]: > 30 µM

IC50 (K562 [4]): 0.89 µM
SMILES: Cc1ccc(-n2cc(-c3ccc(CN4CCN(C)CC4)cc3)nn2)cc1Nc1nccc(-c2cccnc2)n1
IC50 (K562 [2]): 0.79 µM
CC50 [5]: 14.9 µM

SMILES: Cc1ccc(-c2cn(-c3ccc(CN4CCN(C)CC4)c(C(F)(F)F)c3)nn2)cc1Nc1nccc(-c2cccnc2)n1
IC50 [1]: 0.02 µM
IC50 (K562 [2]): 0.03 µM
IC50 [3]: 1.04 µM
CC50 [5]: 2.66 µM

SMILES: CCN(CC)c1ccc(-n2cc(-c3ccc(C)c(Nc4nccc(-c5cccnc5)n4)c3)nn2)cc1
IC50 [1]: 13.6 µM
IC50 (K562 [2]): > 30 µM
IC50 [3]: 2.93 µM

SMILES: Cc1ccc(-c2cn(-c3cc(C(F)(F)F)ccc3N3CCOCC3)nn2)cc1Nc1nccc(-c2cccnc2)n1
IC50 [1]: 17.5 µM
IC50 (K562 [2]): 9.99 µM
IC50 [3]: 2.43 µM

SMILES: COc1ccc(-n2cc(-c3ccc(C)c(Nc4nccc(-c5cccnc5)n4)c3)nn2)cc1
IC50 [1]: > 30 µM
IC50 (K562 [2]): > 30 µM

SMILES: Cc1ccc(-c2nnc(-c3ccc(CN4CCN(C)CC4)cc3)o2)cc1Nc1nccc(-c2cccnc2)n1
IC50 [1]: 0.57 µM
IC50 (K562 [2]): 4.9 µM
IC50 [3]: 1.78 µM
CC50 [5]: 7.63 µM

SMILES: Cc1ccc(-c2nnc(-c3cccnc3)o2)cc1Nc1nccc(-c2cccnc2)n1
IC50 [1]: > 30 µM
IC50 (K562 [2]): > 30 µM
IC50 [3]: > 30 µM

SMILES: Cc1ccc(-c2cn(-c3ccc(CN4CCN(C)CC4)cc3)nn2)cc1Nc1nccc(-c2cccnc2)n1
IC50 [1]: 6.74 µM
IC50 (K562 [2]): 4.7 µM
IC50 [3]: 6.16 µM
CC50 [5]: 4.15 µM

SMILES: Cc1nnc(-c2ccc(C)c(Nc3nccc(-c4cccnc4)n3)c2)o1
IC50 [1]: > 30 µM
IC50 (K562 [2]): > 30 µM
IC50 [3]: 18 µM

SMILES: Cc1ccc(-c2nnc(-c3ccc(CN4CCN(CCO)CC4)cc3)o2)cc1Nc1nccc(-c2cccnc2)n1
IC50 [1]: 0.81 µM
IC50 (K562 [2]): 4.85 µM
IC50 [3]: 4.53 µM

SMILES: Cc1ccc(-c2nnc(-c3ccc(C)c(C(F)(F)F)c3)o2)cc1Nc1nccc(-c2cccnc2)n1
IC50 [1]: > 30 µM
IC50 (K562 [2]): > 30 µM
IC50 [3]: > 30 µM

SMILES: Cc1ccc(-c2nnc(-c3ccc(CN4CCN(C)CC4)c(C(F)(F)F)c3)o2)cc1Nc1nccc(-c2cccnc2)n1
IC50 [1]: 0.05 µM
IC50 (K562 [2]): 0.51 µM
IC50 [3]: 0.58 µM
Ratio IC50 [6]: 30
CC50 [5]: 2.17 µM

SMILES: Cc1ccc(-n2cc(CCO)nn2)cc1Nc1nccc(-c2cccnc2)n1
IC50 [1]: 9.1 µM
IC50 (K562 [2]): 10.7 µM
IC50 [3]: 6.54 µM

SMILES: Cc1ccc(-c2nnc(-c3ccc(CN4CCN(CCN=C=S)CC4)cc3)o2)cc1Nc1nccc(-c2cccnc2)n1
IC50 [1]: 0.29 µM
IC50 (K562 [2]): 0.92 µM
IC50 [3]: 0.37 µM

SMILES: COc1ccc(-c2cn(-c3ccc(C)c(Nc4nccc(-c5cccnc5)n4)c3)nn2)cc1C(F)(F)F
IC50 [1]: 21.2 µM
IC50 (K562 [2]): 11.2 µM
IC50 [3]: 30 µM

SMILES: Cc1ccc(-c2cn(-c3ccc(CN4CCCC4)cc3)nn2)cc1Nc1nccc(-c2cccnc2)n1
IC50 [1]: 1.57 µM
IC50 (K562 [2]): 3.89 µM
IC50 [3]: 5.42 µM

SMILES: Cc1ccc(-n2cc(-c3ccc(CN4CCN(C)CC4)c(C(F)(F)F)c3)nn2)cc1Nc1nccc(-c2cccnc2)n1
IC50 [1]: 0.02 µM
IC50 (K562 [2]): 0.04 µM
IC50 [3]: 1.27 µM
CC50 [5]: 8.18 µM

SMILES: Cc1ccc(-n2cc(CCCCO)nn2)cc1Nc1nccc(-c2cccnc2)n1
IC50 (K562 [2]): 11.2 µM

SMILES: COc1cc(/C=C/C(=O)CC(=O)/C=C/c2ccc(OCCN3CCN(Cc4ccc(-c5nnc(-c6ccc(C)c(Nc7nccc(-c8cccnc8)n7)c6)o5)cc4)CC3)c(OC)c2)ccc1O
IC50 [1]: > 30 µM
IC50 (K562 [2]): > 30 µM
IC50 [3]: > 30 µM

SMILES: Cc1ccc(-c2cn(-c3ccccc3N3CCOCC3)nn2)cc1Nc1nccc(-c2cccnc2)n1
IC50 [1]: 1.49 µM
IC50 (K562 [2]): 5.86 µM
IC50 [3]: 0.44 µM
Ratio IC50 [6]: 30

SMILES: Cc1ccc(-c2nnc(-c3ccc(CN4CCN(CCO)CC4)c(C(F)(F)F)c3)o2)cc1Nc1nccc(-c2cccnc2)n1
IC50 [1]: 0.39 µM
IC50 (K562 [2]): 1.81 µM
IC50 [3]: 0.98 µM

SMILES: Cc1ccc(-c2nnc(-c3ccc(CN4CCN(CCN)CC4)c(C(F)(F)F)c3)o2)cc1Nc1nccc(-c2cccnc2)n1
IC50 [1]: 0.02 µM
IC50 (K562 [2]): 0.3 µM
IC50 [3]: 0.48 µM
Ratio IC50 [6]: 30

SMILES: Cc1ccc(-n2cc(-c3cc(C(F)(F)F)cc(C(F)(F)F)c3)nn2)cc1Nc1nccc(-c2cccnc2)n1
IC50 [1]: 1.6 µM
IC50 (K562 [2]): 2.65 µM
IC50 [3]: 9.93 µM

SMILES: Cc1ccc(-c2nnc(-c3ccc(CN4CCN(CCN=C=S)CC4)c(C(F)(F)F)c3)o2)cc1Nc1nccc(-c2cccnc2)n1
IC50 [1]: 0.07 µM
IC50 (K562 [2]): 0.5 µM
IC50 [3]: 0.94 µM

SMILES: Cc1ccc(-n2cc(C(C)O)nn2)cc1Nc1nccc(-c2cccnc2)n1 (stereo not drawn)
IC50 [1]: 25.5 µM
IC50 (K562 [2]): 15.3 µM
IC50 [3]: 12.7 µM

SMILES: C=CC(=O)NCCN1CCN(Cc2ccc(-c3nnc(-c4ccc(C)c(Nc5nccc(-c6cccnc6)n5)c4)o3)cc2C(F)(F)F)CC1
IC50 [1]: 2.66 µM
IC50 (K562 [2]): 0.6 µM

SMILES: Cc1ccc(-c2nnc(-c3ccc(F)c(C(F)(F)F)c3)o2)cc1Nc1nccc(-c2cccnc2)n1
IC50 [1]: > 30 µM
IC50 (K562 [2]): 29.7 µM
IC50 [3]: > 30 µM

SMILES: Cc1ccc(-c2cn(-c3ccc(N4CCOCC4)cc3)nn2)cc1Nc1nccc(-c2cccnc2)n1
IC50 [1]: > 30 µM
IC50 (K562 [2]): 23.4 µM
IC50 [3]: 5.28 µM

SMILES: Cc1ccc(-c2cn(-c3ccc(CN4CCCCC4)cc3)nn2)cc1Nc1nccc(-c2cccnc2)n1
IC50 [1]: 0.74 µM
IC50 (K562 [2]): 3.29 µM
IC50 [3]: 1.75 µM

SMILES: Cc1ccc(-c2cn(-c3ccc(CN4CCOCC4)cc3)nn2)cc1Nc1nccc(-c2cccnc2)n1
IC50 [1]: 6.96 µM
IC50 (K562 [2]): 22.6 µM
IC50 [3]: 1.32 µM

SMILES: Cc1ccc(NC(=O)c2ccc(CN3CCN(C)CC3)cc2)cc1Nc1nccc(-c2cccnc2)n1 [IMATINIB]
IC50 [1]: 0.03 µM
IC50 [3]: 16.7 µM
CC50 [5]: 20.5 µM
